This note sets out measurements from ChEMBL document CHEMBL3259620, “Structure-activity relationships and molecular modelling of new 5-arylidene-4-thiazolidinone derivatives as aldose reductase inhibitors and potential anti-inflammatory agents” (Eur J Med Chem, 2014).

Each structure is given as a SMILES string. Active and inactive are the calls of the source. The calls are words filed in the database; no cut-off is given here.

The test system of the first test is NCTC-2544. Nature of the test: Antiinflammatory activity in human NCTC-2544 cells assessed as reduction of IFN-gamma/histamine-induced-induced iNOS expression at 10 to 20 uM after 48 hrs by Western blot analysis. The test is classed as functional, cell-based. In a few lines:
(§1)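 NCTC 2544 keratinocytes kept at 37 °C in 95% air/5% CO2, medium with 10% foetal calf serum plus penicillin/streptomycin, plated 1.5 × 10⁶ per dish 24 h beforehand. Stimulated with 200 U/ml IFN-γ and 10^-4 M histamine while exposed to compound; after 48 h, lysates (50 µg protein) run in Western blots against NF-κB p50 (nuclear activated form) or iNOS, signal normalized to α-tubulin. Each experiment at least three times in triplicate, mean ± SEM.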
Take `NC(=O)COc1cccc(/C=C2\SC(=S)N(CC(=O)O)C2=O)c1`: the inhibition entry is “inactive”.

As for `NC(=O)COc1cccc(/C=C2\SC(=S)NC2=O)c1`, the inhibition entry was “Active”.

On to `COc1ccc(/C=C2\SC(=S)NC2=O)cc1OCC(N)=O`, for which the inhibition result was “Active”.

`COc1ccc(/C=C2\SC(=S)N(CC(=O)O)C2=O)cc1OCC(N)=O`: the inhibition entry was “Active”.

For `COc1cc(/C=C2\SC(=S)N(CC(=O)O)C2=O)ccc1OCC(N)=O`, the inhibition entry is “Active”.

Another test has as its target Aldo-keto reductase family 1 member B1 (Bos taurus) (UniProt P16116). Nature of the test: Inhibition of bovine aldose reductase assessed as oxidation of NADPH at 50 uM. An outline of the steps: (§2)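 AR purified from bovine lens (specific activity 1.2 U/mg), 5 mU per assay. Mixture of 0.25 M sodium phosphate pH 6.8, 4.67 mM D,L-glyceraldehyde, 0.11 mM NADPH, 0.38 M ammonium sulphate, 0.5 mM EDTA, 1% DMSO final. NADPH oxidation followed as absorbance decrease at 340 nm, 37 °C. IC50 by nonlinear fit to one-site competition log dose–inhibition curve.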
For `NC(=O)COc1ccc(/C=C2\SC(=O)NC2=O)cc1`, the inhibition was determined as 40%.

On to `NC(=O)COc1ccc(/C=C2\SC(=S)NC2=O)cc1`, for which the inhibition worked out at 34%.

The next test deals with T1, Nuclear factor NF-kappa-B complex (Homo sapiens) (UniProt Q00653+P19838+Q04206). The test is described as follows: Inhibition of IFN-gamma/histamine-induced NF-kappaB activation in human NCTC-2544 cells assessed as inhibition of nuclear translocation at 10 to 20 uM after 48 hrs by Western blot analysis. In kind it is cell-based. An outline of the steps: as §1
T1 sequence (P19838 whole entry, looked up): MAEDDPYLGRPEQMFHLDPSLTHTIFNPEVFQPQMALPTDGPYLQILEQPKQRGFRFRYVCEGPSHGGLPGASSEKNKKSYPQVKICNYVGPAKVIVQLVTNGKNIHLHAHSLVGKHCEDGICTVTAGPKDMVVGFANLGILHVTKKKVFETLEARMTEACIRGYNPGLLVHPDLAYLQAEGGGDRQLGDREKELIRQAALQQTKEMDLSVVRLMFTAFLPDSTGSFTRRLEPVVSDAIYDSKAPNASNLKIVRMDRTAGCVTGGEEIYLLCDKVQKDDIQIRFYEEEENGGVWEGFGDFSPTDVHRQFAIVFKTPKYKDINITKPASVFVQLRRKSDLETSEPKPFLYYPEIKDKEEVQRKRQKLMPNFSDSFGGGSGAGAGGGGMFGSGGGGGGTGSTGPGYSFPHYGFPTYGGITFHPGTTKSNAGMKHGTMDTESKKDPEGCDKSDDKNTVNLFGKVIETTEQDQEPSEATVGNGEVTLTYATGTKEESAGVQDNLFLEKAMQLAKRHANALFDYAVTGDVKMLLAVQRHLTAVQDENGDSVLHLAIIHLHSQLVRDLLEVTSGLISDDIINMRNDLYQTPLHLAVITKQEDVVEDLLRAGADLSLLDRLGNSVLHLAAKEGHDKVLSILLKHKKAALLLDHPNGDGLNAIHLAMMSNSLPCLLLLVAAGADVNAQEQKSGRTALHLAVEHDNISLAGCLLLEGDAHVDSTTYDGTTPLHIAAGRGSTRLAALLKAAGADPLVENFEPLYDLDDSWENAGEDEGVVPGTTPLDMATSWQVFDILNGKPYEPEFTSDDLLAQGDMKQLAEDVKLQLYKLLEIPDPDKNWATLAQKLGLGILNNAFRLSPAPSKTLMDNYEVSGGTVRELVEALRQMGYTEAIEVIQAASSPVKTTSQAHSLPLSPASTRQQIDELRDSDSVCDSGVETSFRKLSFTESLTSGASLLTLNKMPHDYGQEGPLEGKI
T1 sequence (Q00653 whole entry, looked up): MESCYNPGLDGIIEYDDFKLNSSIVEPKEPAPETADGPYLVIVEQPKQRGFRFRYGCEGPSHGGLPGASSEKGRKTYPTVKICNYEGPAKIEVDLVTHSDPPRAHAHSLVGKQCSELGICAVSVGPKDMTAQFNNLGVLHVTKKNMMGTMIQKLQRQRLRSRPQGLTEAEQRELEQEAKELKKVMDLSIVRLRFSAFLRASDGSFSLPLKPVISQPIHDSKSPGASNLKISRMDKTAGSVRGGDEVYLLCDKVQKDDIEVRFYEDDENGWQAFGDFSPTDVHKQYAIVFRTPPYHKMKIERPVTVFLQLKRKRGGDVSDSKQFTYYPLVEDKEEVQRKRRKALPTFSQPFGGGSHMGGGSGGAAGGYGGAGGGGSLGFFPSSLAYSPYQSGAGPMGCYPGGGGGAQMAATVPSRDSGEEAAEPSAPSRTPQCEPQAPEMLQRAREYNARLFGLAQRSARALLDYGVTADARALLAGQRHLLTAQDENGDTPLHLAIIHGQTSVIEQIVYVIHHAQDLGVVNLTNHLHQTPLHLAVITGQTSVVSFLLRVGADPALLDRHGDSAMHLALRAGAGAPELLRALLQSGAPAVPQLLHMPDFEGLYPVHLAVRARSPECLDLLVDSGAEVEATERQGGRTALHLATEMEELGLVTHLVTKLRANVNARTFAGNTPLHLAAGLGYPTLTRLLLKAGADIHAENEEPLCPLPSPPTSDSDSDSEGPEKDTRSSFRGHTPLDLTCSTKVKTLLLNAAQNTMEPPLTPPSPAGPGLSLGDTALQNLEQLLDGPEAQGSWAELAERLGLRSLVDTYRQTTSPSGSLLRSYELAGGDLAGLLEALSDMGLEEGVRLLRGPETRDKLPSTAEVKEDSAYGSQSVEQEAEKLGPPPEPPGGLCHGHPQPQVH
T1 sequence (Q04206 whole entry, looked up): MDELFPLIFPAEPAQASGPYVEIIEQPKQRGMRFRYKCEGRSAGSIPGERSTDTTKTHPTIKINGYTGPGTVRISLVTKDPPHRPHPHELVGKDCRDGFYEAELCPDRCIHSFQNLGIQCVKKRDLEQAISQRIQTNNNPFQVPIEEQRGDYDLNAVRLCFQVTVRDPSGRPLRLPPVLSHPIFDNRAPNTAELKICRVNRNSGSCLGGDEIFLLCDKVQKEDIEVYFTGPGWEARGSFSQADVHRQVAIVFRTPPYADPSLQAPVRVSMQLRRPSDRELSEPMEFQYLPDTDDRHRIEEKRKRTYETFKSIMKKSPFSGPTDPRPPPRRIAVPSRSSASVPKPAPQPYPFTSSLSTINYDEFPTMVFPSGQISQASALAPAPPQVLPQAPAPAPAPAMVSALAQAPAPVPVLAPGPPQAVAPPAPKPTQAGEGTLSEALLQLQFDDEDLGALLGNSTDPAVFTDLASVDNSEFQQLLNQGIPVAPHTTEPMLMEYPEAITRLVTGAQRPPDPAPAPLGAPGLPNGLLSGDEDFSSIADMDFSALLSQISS
In the case of `NC(=O)COc1cccc(/C=C2\SC(=S)N(CC(=O)O)C2=O)c1`, the “NF-kappaB nuclear translocation inhibition (active/not active)” value is “Active”.

Turning to `NC(=O)COc1cccc(/C=C2\SC(=S)NC2=O)c1`, the “NF-kappaB nuclear translocation inhibition (active/not active)” value was “inactive”.

Consider `COc1ccc(/C=C2\SC(=S)NC2=O)cc1OCC(N)=O`, for which the “NF-kappaB nuclear translocation inhibition (active/not active)” value is “inactive”.

As for `COc1ccc(/C=C2\SC(=S)N(CC(=O)O)C2=O)cc1OCC(N)=O`, the “NF-kappaB nuclear translocation inhibition (active/not active)” value was “Active”.

Take `COc1cc(/C=C2\SC(=S)N(CC(=O)O)C2=O)ccc1OCC(N)=O`: the “NF-kappaB nuclear translocation inhibition (active/not active)” value was “Active”.

For the next test, the target named is T1, Nuclear factor NF-kappa-B complex (Homo sapiens). Nature of the test: Inhibition of IFN-gamma/histamine-induced NF-kappaB activation in human NCTC-2544 cells assessed as inhibition of nuclear translocation at 10 uM after 48 hrs by Western blot analysis relative to sorbinil. The test is classed as cell-based. An outline of the steps:
as §1
For `NC(=O)COc1cccc(/C=C2\SC(=S)N(CC(=O)O)C2=O)c1`, the inhibition entry is “Active”.

On to `O=C1NC(=O)[C@@]2(CCOc3ccc(F)cc32)N1`, for which the inhibition result is “Active”.

As for `COc1ccc(/C=C2\SC(=S)N(CC(=O)O)C2=O)cc1OCC(N)=O`, the inhibition result is “Active”.

In the case of `COc1cc(/C=C2\SC(=S)N(CC(=O)O)C2=O)ccc1OCC(N)=O`, the inhibition result was “Active”.

The target of another test is Aldo-keto reductase family 1 member B1 (Bos taurus, UniProt P16116). The test is described as follows: Inhibition of bovine aldose reductase assessed as oxidation of NADPH. In a few lines: as §2
In the case of `NC(=O)COc1cccc(/C=C2\SC(=S)N(CC(=O)O)C2=O)c1`, the IC50 came out at 130 nM.

On to `NC(=O)COc1ccc(/C=C2\SC(=S)N(CC(=O)O)C2=O)cc1`, for which the IC50 was determined as 130 nM.

Consider `COc1ccc(/C=C2\SC(=O)N(CC(=O)O)C2=O)cc1OCC(N)=O`, for which the concentration for half-maximal inhibition (IC50) was determined as 520 nM.

Regarding `COc1cc(/C=C2\SC(=O)N(CC(=O)O)C2=O)ccc1OCC(N)=O`, the IC50 was determined as 500 nM.

For `NC(=O)COc1cccc(/C=C2\SC(=O)N(CC(=O)O)C2=O)c1`, the 50% inhibitory concentration (IC50) was found to be 1010 nM.

Regarding `COc1cc(/C=C2\SC(=S)NC2=O)ccc1OCC(N)=O`, the IC50 turned out to be 11600 nM.

For `NC(=O)COc1ccc(/C=C2\SC(=O)N(CC(=O)O)C2=O)cc1`, the IC50 is 560 nM.

`COc1cc(/C=C2\SC(=O)NC2=O)ccc1OCC(N)=O`: the IC50 came to 33900 nM.

As to `NC(=O)COc1cccc(/C=C2\SC(=O)NC2=O)c1`, the IC50 amounted to 21500 nM.

As to `NC(=O)COc1cccc(/C=C2\SC(=S)NC2=O)c1`, the half-inhibitory concentration (IC50) was determined as 8650 nM.

As for `COc1ccc(/C=C2\SC(=S)NC2=O)cc1OCC(N)=O`, the IC50 was 9200 nM.

With `COc1ccc(/C=C2\SC(=S)N(CC(=O)O)C2=O)cc1OCC(N)=O`, the IC50 is 130 nM.

`COc1ccc(/C=C2\SC(=O)NC2=O)cc1OCC(N)=O`: the half-maximal inhibitory concentration (IC50) was 22600 nM.

Regarding `COc1cc(/C=C2\SC(=S)N(CC(=O)O)C2=O)ccc1OCC(N)=O`, the IC50 amounted to 110 nM.

Another test concerns NCTC-2544. Nature of the test: Antiinflammatory activity in human NCTC-2544 cells assessed as reduction of IFN-gamma/histamine-induced-induced iNOS expression at 20 uM after 48 hrs by Western blot analysis relative to control level. The test is classed as functional, cell-based. An outline of the steps: as §1
Regarding `NC(=O)COc1cccc(/C=C2\SC(=S)NC2=O)c1`, the inhibition result is “Active”.

Regarding `COc1ccc(/C=C2\SC(=S)NC2=O)cc1OCC(N)=O`, the inhibition entry was “Active”.

With `COc1ccc(/C=C2\SC(=S)N(CC(=O)O)C2=O)cc1OCC(N)=O`, the inhibition result was “Active”.
